Granule exo inh: blocks lytic granule exocytosis. 360,000 compounds, 0.66% hits. TALL-104 LAMP-1 surface exposure, flow cytometry; cells stimulated with thapsigargin and PMA. inhibition, % at 10 µM;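 active = inhibition above about 55%, limit read from the data; inconclusive = no clear call, values can overlap the other calls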
Myeloid diff MLP: myeloid differentiation induction | calls only at 10 µM | 360,000 compounds, 1% hits | ER-HoxA9 myeloid progenitors, lysozyme-GFP differentiation, flow cytometry | AID 624256;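 active = normalized GFP-positive differentiation at or above the plate's own cutoff, the solvent-only control mean plus 3 SD; inconclusive = no clear call, values can overlap the other calls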;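 note: cells exposed to compound for four days before flow analysis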
CSN deneddyl inh: inhibitors of human CSN-mediated cullin deneddylation | Purified CSN, SCF-Nedd8-OG deneddylation, fluorescence polarization | AID 651999 | inhibition, % at 12.5 µM | Q92905 | 360,000 compounds, 0.38% hits;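 active = pattern-corrected inhibition above about 35%, with an unprinted fluorescence ratio check between 0.5 and 1.5, limit read from the data, passing the limit was not always enough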;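 note: 0% = enzyme with substrate and 100% = substrate without enzyme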
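Material: purified human Csn5 enzyme expressed in HEK293T cells / Medium: Tris buffer pH 7.5, NaCl, DTT, Tween-20, trehalose, ovalbumin / Compound dosing: 12.5 µM single point / Schedule: 90 min incubation of compound, enzyme and substrate at room temperature / Signal: fluorescence polarization of the substrate / Control set: no-enzyme wells high, enzyme-with-substrate wells low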
HNF4A DNA FP: change in binding of human HNF4 alpha to DNA. P41235. HNF4a-FITC DNA binding, fluorescence polarization, 1 h. activity change, % at 10 µM. 360,000 compounds, 0.3% hits; in the data active = activity change above about 30%, passing the limit was not always enough
Target sequence (P41235 whole entry, looked up): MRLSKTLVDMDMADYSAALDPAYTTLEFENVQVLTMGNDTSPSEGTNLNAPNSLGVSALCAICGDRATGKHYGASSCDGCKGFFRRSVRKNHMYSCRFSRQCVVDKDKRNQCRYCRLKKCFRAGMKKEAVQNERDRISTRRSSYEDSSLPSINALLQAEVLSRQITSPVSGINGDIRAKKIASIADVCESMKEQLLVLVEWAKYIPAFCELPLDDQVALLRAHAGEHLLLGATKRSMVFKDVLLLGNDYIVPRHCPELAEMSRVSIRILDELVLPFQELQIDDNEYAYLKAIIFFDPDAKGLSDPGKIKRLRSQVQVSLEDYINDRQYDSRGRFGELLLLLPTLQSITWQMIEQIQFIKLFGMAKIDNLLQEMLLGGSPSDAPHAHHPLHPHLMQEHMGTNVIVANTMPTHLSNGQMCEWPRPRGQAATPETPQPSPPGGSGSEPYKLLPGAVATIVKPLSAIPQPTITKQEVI
Active calls of the source: *; i = inactive; ? = inconclusive; . = not tested or not shown; + = active, no number. Only some compounds are listed: those with a hit (about 2.2% of all), similar ones and a draw of the others.

SMILES	Granule exo inh	Myeloid diff MLP	CSN deneddyl inh	HNF4A DNA FP
Cc1ccc(NC(=O)c2nc[nH]c2C(=O)N(C)CCO)cc1	5.5	i	2.9	0.1
CCC(C)c1ccccc1NC(=O)COC(=O)c1ccc2[nH]c3c(c2c1)CCCC3 (centres undefined)	60.8*	+	-9.2	-0.1
COc1cccc(CC2(CO)CCCN(Cc3cn[nH]c3-c3ccccc3)C2)c1 (centres undefined)	11.8	+	-3.5	-0.6
CCN(CC)c1ccc(/C=C(/C#N)c2nc3ccc(C)cc3[nH]2)c(OC(C)C)c1	2.1	+	-71.6	-42.1
COc1cc2c(cc1O)[C@@H]1Cc3cc(OC)c(OC)cc3C(C2)N1C	-3.1	i	-2.5	-3.8
CC(=O)Nc1sc(/C(C#N)=C\c2cccc(Cl)c2)nc1-c1ccc(C)cc1	-4.5	+	39.3	31.7
Cc1ccccc1CSCC(=O)Nc1ccccc1F	0.9	i	2.5	5.1
CCOC(=O)CS(=O)(=O)c1nc(-c2ccccc2)cc(C(F)(F)F)n1	29.9	i	12.3	3.0
CCN1/C(=C/C(C)=O)Sc2ccc(OC)cc21	-0.5	i	5.2	2.7
COc1ccccc1CNCC(O)Cn1c2ccccc2c2ccccc21 (centres undefined)	86.7*	i	4.0	2.4
O=C(N/N=C/c1c(O)n(-c2ccc(Cl)cn2)c(=O)c2ccccc12)c1ccncc1	0.5	i	20.6	71.8*
C=CCc1cc(Cl)ccc1OCCn1ccnc1	7.7	+	0.0	3.9
CCOC(=O)c1c(C)[nH]c(C(=O)/C(C#N)=C/c2ccc(OC(F)F)c(OC)c2)c1C	2.1	+	5.7	10.5
COc1ccccc1CN(C)C[C@H]1OCc2cnnn2CCCC(=O)N([C@H](C)CO)C[C@@H]1C	-1.8	i	0.0	-10.0
COc1cccc2c1Oc1cc([N+](=O)[O-])cc(N(C)C(C)=O)c1C=C2	-4.8	i	-1.7	-1.5
CN1/C(=C\C(=O)CSc2cccc[n+]2[O-])C(C)(C)c2ccccc21	-7.0	i	2.1	8.6
CCN(CC)CCNC(Cc1ccccc1)c1cccc(OC)c1 (centres undefined)	0.9	?	2.3	-0.6
CCOC(=O)c1cc(-c2ccccc2)sc1NC(=O)C(C)N1C(=O)NC(C)(c2ccc(Cl)cc2)C1=O (centres undefined)	-0.4	i	6.1	50.8*
CCN(Cc1ccccc1)C(=O)CN1C(=O)COc2ccc(S(=O)(=O)NC3CCCC3)cc21	4.4	i	5.4	1.2
CCOc1cccc(CN2CCCC(N3CCc4ccccc4C3)C2)c1O (centres undefined)	-2.3	i	-3.6	-0.2
Cc1nc2sc(C(c3ccc(Cl)cc3)N3CCN(CCO)CC3)c(O)n2n1 (centres undefined)	2.0	i	3.3	3.4
COC(=O)c1ccc(-c2csc(NC(=O)C3=COCCO3)n2)cc1	0.4	i	-0.7	1.8
CSc1ccc(C=NNc2ccc(S(=O)(=O)Nc3ccccc3C(=O)O)cc2[N+](=O)[O-])cc1	2.0	+	15.4	-63.8
CCN1C(=O)/C(=C/c2ccc(C)o2)N(C)C1=S	58.0*	i	0.0	-1.8
CCC(=O)NC1=C(Nc2ccc(N)cc2)C(=O)c2ccccc2C1=O	-1.3	+	-2.0	-0.4
SMILES	Granule exo inh	Myeloid diff MLP	CSN deneddyl inh	HNF4A DNA FP
COc1cc(/C=C2\SC(=S)N(CC(=O)NC3=NCCS3)C2=O)cc(OC)c1OC	-13.7	i	8.7	10.9
COc1cc(-c2cnc3c(NC=O)cc(-c4ccc(N5CCN(C)CC5)cc4)cn23)cc(OC)c1OC	6.8	?	7.3	12.1
CN(c1ccccc1)c1nc(N)c([N+](=O)[O-])c(Nc2ccccc2F)n1	75.6*	i	-0.1	0.7
O=C(NCCOc1ccccc1)c1cc(S(=O)(=O)N2CCOCC2)ccc1F	18.1	i	5.3	3.3
CSCC[C@H](NC(=O)[C@@H]1Cc2ccccc2CN1)C(=O)Nc1ccc2c(c1)OCO2	-3.1	i	2.4	0.7
CCN(CC)CCOC(=O)c1ccc(NC(=O)c2cn(-c3ccccc3)nc2-c2cccs2)cc1	90.2*	.	-13.9	6.3
COc1ccc2c(c1)C(=O)O[C@@H](c1ccccc1)C[C@@H](O)C(=O)CC2	-10.5	i	86.5*	1.7
COc1ccc(OC)c(-c2nnc3n2N=C(c2ccc(OC)c(OCC4CC4)c2)CS3)c1	-9.3	+	1.0	4.8
Cc1ccc(OCCCCN(C)Cc2ccccc2)c(Br)c1	-2.3	+	-11.8	-3.3
Cc1ccccc1OCC(=O)Nc1c2c(nn1C(C)(C)C)CS(=O)(=O)C2	0.3	+	-0.9	-0.5
COc1ccc(S(=O)(=O)Nc2cc3[nH]c(=O)oc3cc2C)cc1	-5.7	i	4.3	-3.2
Cc1ccc(Cn2c(C(C)Nc3nc(-c4ccc(Cl)cc4)cs3)nc3cc(C(=O)NCCCO)ccc32)cc1 (centres undefined)	2.0	+	0.1	6.8

Screens from PubChem.
